Experimental data: ChEMBL document CHEMBL3526116, “Toxicological evaluation of acyl glucuronides of nonsteroidal anti-inflammatory drugs using human embryonic kidney 293 cells stably expressing human UDP-glucuronosyltransferase and human hepatocytes” (Drug Metab Dispos, 2011); call rule not given here

Key:
[1] = tested on: HEK293; experiment: Cytotoxicity against HEK293 cells expressing UGT1A4 assessed as decrease in cell viability at 1 mM measured at 24 hrs by MTT assay; format: ADME, cell-based; details: human, hek293, 24 h, 1000 µM
[2] = tested on: HEK293; experiment: Cytotoxicity against HEK293 cells expressing UGT assessed as decrease in cell viability at 1 mM measured up to 72 hrs by MTT assay; format: ADME, cell-based; details: human, hek293, 72 h, 1000 µM
Summary of the method: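 Mock and UGT1A3/UGT1A4 stable HEK293 cells given drug for up to 72 h; viability measured by WST-8-based MTT assay.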

[3] = tested on: HEK293; experiment: Cytotoxicity against HEK293 cells expressing UGT1A3 assessed as decrease in cell viability at 1 mM measured at 24 hrs by MTT assay; format: ADME, cell-based; details: human, hek293, 24 h, 1000 µM
[4] = tested on: HEK293; experiment: Cytotoxicity against HEK293 cells expressing UGT assessed as LDH leakage at 1 mM after 6 to 24 hrs by spectrophotometric analysis relative to total cell LDH level; format: ADME, cell-based; details: human, hek293, 1000 µM
Summary of the method: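 Stable UGT-expressing or mock HEK293 lines in DMEM with 0.5% FBS, 2 x 10^4 cells/well, drug for 6, 12 or 24 h. LDH released into medium read at 490 nm (690 nm reference); percentage calculated against maximum release from control cells lysed with 1% Triton X-100.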

[5] = tested on: HEK293; experiment: Cytotoxicity against mock transfected HEK293 cells assessed as decrease in cell viability by measuring intracellular ATP content at 1 mM by CellTiter-Glo luminescent assay; format: cell-based; details: human, hek293, 1000 µM; TDE = time-dependent effect
Summary of the method: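 Mock-transfected HEK293 cells seeded at 2 x 10^4 cells/well in DMEM with 0.5% FBS, drug added at once and incubated 6, 12 or 24 h. Viability read either by WST-8 (CCK-8) formazan absorbance at 450 nm or by intracellular ATP luminescence (CellTiter-Glo), as percent of control cells; mean ± SD of triplicates. Final DMSO ≤0.1%.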

[6] = tested on: HEK293; experiment: Cytotoxicity against HEK293 cells expressing UGT1A4 assessed as decrease in cell viability by measuring intracellular ATP content at 1 mM by CellTiter-Glo luminescent assay; format: ADME, cell-based; details: human, hek293, 1000 µM; TDE = time-dependent effect
Summary of the method: (§1)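 UGT1A3 or UGT1A4 stable HEK293 cells, 2 x 10^4 cells/well in 0.1 mL DMEM with 0.5% FBS, drug for 6, 12 or 24 h. Viability from intracellular ATP via CellTiter-Glo luminescence, expressed as percent of control cells. Mean ± SD of triplicates.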

[7] = tested on: HEK293; experiment: Cytotoxicity against HEK293 cells expressing UGT1A3 assessed as decrease in cell viability at 1 mM by MTT assay; format: ADME, cell-based; details: human, hek293, 1000 µM; TDE = time-dependent effect
[8] = tested on: HEK293; experiment: Cytotoxicity against HEK293 cells expressing UGT1A3 assessed as decrease in cell viability by measuring intracellular ATP content at 1 mM by CellTiter-Glo luminescent assay; format: ADME, cell-based; details: human, hek293, 1000 µM; TDE = time-dependent effect; summary of the method: as §1
[9] = tested on: Hepatocyte; experiment: Cytotoxicity against human hepatocytes assessed as decrease in cell viability by measuring intracellular ATP content at 1 mM measured at 6 hrs by CellTiter-Glo luminescent assay in presence of acyl glucuronidation inhibitor (-)-borneol; format: cell-based; details: 1000 µM
Summary of the method: (§2)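 Human hepatocytes (pooled, cryopreserved), 2 × 10^4 cells/well on collagen in HCM with 0.5% FBS and 10 nM estradiol; 30-min preincubation ± 1 mM (-)-borneol, then drug 6 h. Intracellular ATP measured by CellTiter-Glo luminescence, percent of control cells. Triplicates, mean ± SD.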

[10] = tested on: Hepatocyte; experiment: Cellular uptake in human hepatocytes at 1 mM measured at 6 hrs by LC-MS/MS analysis in presence of acyl glucuronidation inhibitor (-)-borneol; format: ADME, cell-based; details: 1000 µM
Summary of the method: (§3)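 Cryopreserved pooled human hepatocytes on collagen-coated wells, 2 × 10^5 cells/well in HCM medium with 0.5% FBS, preincubated 30 min with or without 1 mM (-)-borneol, then drug for 6 h; DMSO ≤0.2% final. Parent drug in cell fraction measured by LC-MS/MS after methanol/acetic acid extraction. Mean ± SD of triplicates.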

[11] = tested on: Hepatocyte; experiment: Cellular uptake in human hepatocytes at 1 mM measured at 6 hrs by LC-MS/MS analysis in absence of acyl glucuronidation inhibitor (-)-borneol; format: ADME, cell-based; details: 1000 µM; summary of the method: as §3
[12] = tested on: Hepatocyte; experiment: Cytotoxicity against human hepatocytes assessed as decrease in cell viability by measuring intracellular ATP content at 1 mM measured at 6 hrs by CellTiter-Glo luminescent assay in absence of acyl glucuronidation inhibitor (-)-borneol; format: cell-based; details: 1000 µM; summary of the method: as §2
[13] = tested on: HEK293; experiment: Genotoxicity in HEK293 cells expressing UGT1A3 assessed as DNA strand breaks at 1 mM after 24 hrs by comet assay; format: toxicity, cell-based; details: human, hek293, 24 h, 1000 µM
Summary of the method: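 Alkaline comet assay: HEK/UGT1A3 cells seeded 24 h before, treated 24 h in DMEM with 0.5% FBS (vehicle 0.1% DMSO; MMS 0.1 mM positive control). Cells embedded in LMP agarose, lysed 1 h at 4°C at pH 10, unwound 30 min in NaOH/EDTA, electrophoresed 300 mA 20 min, ethidium-stained; tail moment scored on 150-180 comets over >3 experiments, median (IQR).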

[14] = tested on: HEK293; experiment: Cytotoxicity against HEK293 cells expressing UGT1A4 assessed as decrease in cell viability at 1 mM by MTT assay; format: ADME, cell-based; details: human, hek293, 1000 µM; TDE = time-dependent effect
[15] = tested on: Hepatocyte; experiment: Cytotoxicity against human hepatocytes assessed as decrease in cell viability at 1 mM measured at 6 hrs […] in presence of acyl glucuronidation inhibitor (-)-borneol; format: cell-based; details: 1000 µM
[16] = tested on: HEK293; experiment: Cytotoxicity against mock transfected HEK293 cells assessed as decrease in cell viability at 1 mM by MTT assay; format: cell-based; details: human, hek293, 1000 µM; TDE = time-dependent effect

Cc1ccc(C)c(OCCCC(C)(C)C(=O)O)c1 [GEMFIBROZIL]
Activity [1]: Non-toxic | Activity [2]: Non-toxic | Activity [3]: Non-toxic

CC(C)(Oc1ccc(CCNC(=O)c2ccc(Cl)cc2)cc1)C(=O)O [BEZAFIBRATE]
Activity [3]: Non-toxic

O=C(O)c1ccccc1O [SALICYLIC ACID]
Activity [1]: Non-toxic | Activity [2]: Non-toxic | Activity [3]: Non-toxic

CC(C(=O)O)c1ccc(-c2ccccc2)c(F)c1 (stereo not given) [FLURBIPROFEN]
Activity [3]: Non-toxic

CC1=C(CC(=O)O)c2cc(F)ccc2/C1=C\c1ccc([S+](C)[O-])cc1 (stereo not given)
Activity [3]: Non-toxic

CC(=O)Oc1ccccc1C(=O)O [ASPIRIN]
Activity [3]: Non-toxic

Cc1cccc(Nc2ccccc2C(=O)O)c1C [MEFENAMIC ACID]
Activity [3]: Non-toxic

COc1ccc2cc([C@H](C)C(=O)O)ccc2c1 [NAPROXEN]
Activity [4]: < 5.4% | Activity [5]: tde | Activity [6]: tde | Activity [7]: tde | Activity [8]: tde | Activity [9]: Toxic | Drug uptake [10]: Active | Drug uptake [11]: Active | Activity [12]: Toxic | Activity [13]: Non-toxic | Activity [14]: tde | Activity [15]: Toxic | Activity [2]: Non-toxic | Activity [16]: tde
